Test results taken from ChEMBL document CHEMBL5705890, “Antitumor activity of an allosteric inhibitor of centromere-associated protein-E” (Proc Natl Acad Sci U S A, 2010).

Tests used:
Type in all cases: functional
[1] = tested on: ACHN; assay: Anticancer activity against human ACHN cells assessed as cell growth inhibition measured after 72 hrs by DAPI staining based analysis
Outline: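 Cells were seeded and, after 24 h, DNA content was read as T0. Cells were then exposed to varying drug concentrations for a further 72 h (T72). Fixed cells were DAPI-stained and DNA content measured by automated imaging. T72 values were normalized to T0. GI50 is the concentration giving 50% growth inhibition between T0 and Ymax, obtained by curve fitting.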

[2] = Anticancer activity against human BM-1604 cells assessed as cell growth inhibition measured after 72 hrs by DAPI staining based analysis
Outline: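 Cells were seeded, and DNA content at 24 h after seeding (T0) was read by imaging of fixed, DAPI-stained cells. Cells were then exposed to a range of drug concentrations for a further 72 h (T72) and DNA content was read again. T72 values were normalized to T0, and GI50 was taken from curve fits as the concentration giving 50% growth inhibition relative to T0 and Ymax.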

[3] = tested on: COLO 201; assay: Anticancer activity against human COLO201 cells assessed as cell growth inhibition measured after 72 hrs by DAPI staining based analysis
Outline: (§1)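 Cells seeded, DAPI-stained DNA content of fixed cells read by imaging 24 h after seeding (T0), and again after a further 72 h exposure to a range of drug concentrations (T72). T72 values were normalized to T0. Curve fits gave the concentration producing 50% growth inhibition relative to T0 and Ymax (GI50).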

[4] = tested on: CRO-AP2; assay: Anticancer activity against human CRO-AP2 cells assessed as cell growth inhibition measured after 72 hrs by DAPI staining based analysis; outline: as §1
[5] = tested on: DU-4475; assay: Anticancer activity against human DU-4475 cells assessed as cell growth inhibition measured after 72 hrs by DAPI staining based analysis; outline: as §1
[6] = tested on: GCT; assay: Anticancer activity against human GCT cells assessed as cell growth inhibition measured after 72 hrs by DAPI staining based analysis; outline: as §1
[7] = tested on: HEC-1-A; assay: Anticancer activity against human HEC-1-A cells assessed as cell growth inhibition measured after 72 hrs by DAPI staining based analysis
[8] = tested on: IGROV-1; assay: Anticancer activity against human IGROV-1 cells assessed as cell growth inhibition measured after 72 hrs by DAPI staining based analysis
[9] = tested on: K562; assay: Anticancer activity against human K562 cells assessed as cell growth inhibition measured after 72 hrs by DAPI staining based analysis
[10] = tested on: NCI-H82; assay: Anticancer activity against human NCI-H82 cells assessed as cell growth inhibition measured after 72 hrs by DAPI staining based analysis
[11] = tested on: NCI-N87; assay: Anticancer activity against human NCI-N87 cells assessed as cell growth inhibition measured after 72 hrs by DAPI staining based analysis
[12] = tested on: RPMI-6666; assay: Anticancer activity against human RPMI-6666 cells assessed as cell growth inhibition measured after 72 hrs by DAPI staining based analysis
[13] = tested on: SAOS-2; assay: Anticancer activity against human SAOS-2 cells assessed as cell growth inhibition measured after 72 hrs by DAPI staining based analysis
[14] = tested on: SK-LMS-1; assay: Anticancer activity against human SK-LMS-1 cells assessed as cell growth inhibition measured after 72 hrs by DAPI staining based analysis
[15] = tested on: SK-MEL3; assay: Anticancer activity against human SK-MEL3 cells assessed as cell growth inhibition measured after 72 hrs by DAPI staining based analysis
[16] = tested on: SN12C; assay: Anticancer activity against human SN12C cells assessed as cell growth inhibition measured after 72 hrs by DAPI staining based analysis
[17] = tested on: SR; assay: Anticancer activity against human SR cells assessed as cell growth inhibition measured after 72 hrs by DAPI staining based analysis
[18] = tested on: SW684; assay: Anticancer activity against human SW684 cells assessed as cell growth inhibition measured after 72 hrs by DAPI staining based analysis
[19] = tested on: SW 962; assay: Anticancer activity against human SW 962 cells assessed as cell growth inhibition measured after 72 hrs by DAPI staining based analysis
[20] = tested on: T-24; assay: Anticancer activity against human T24 cells assessed as cell growth inhibition measured after 72 hrs by DAPI staining based analysis
[21] = tested on: A 172; assay: Anticancer activity against human A-172 cells assessed as cell doubling measured for 72 hrs by DAPI staining based analysis
[22] = tested on: AN3-CA; assay: Anticancer activity against human AN3-CA cells assessed as cell doubling measured for 72 hrs by DAPI staining based analysis
[23] = tested on: FaDu; assay: Anticancer activity against human FaDu cells assessed as cell doubling measured for 72 hrs by DAPI staining based analysis
[24] = tested on: G-401; assay: Anticancer activity against human G-401 cells assessed as cell doubling measured for 72 hrs by DAPI staining based analysis
[25] = tested on: HCC1143; assay: Anticancer activity against human HCC1143 cells assessed as cell doubling measured for 72 hrs by DAPI staining based analysis
[26] = tested on: HN5; assay: Anticancer activity against human HN5 cells assessed as cell doubling measured for 72 hrs by DAPI staining based analysis
[27] = Anticancer activity against human KHOS-240S cells assessed as cell doubling measured for 72 hrs by DAPI staining based analysis
[28] = tested on: MCF-10A; assay: Anticancer activity against human MCF-10A cells assessed as cell doubling measured for 72 hrs by DAPI staining based analysis
[29] = tested on: MDA-MB-231; assay: Anticancer activity against human MDA-MB-231 cells assessed as cell doubling measured for 72 hrs by DAPI staining based analysis
[30] = tested on: Raji; assay: Anticancer activity against human Raji cells assessed as cell doubling measured for 72 hrs by DAPI staining based analysis
[31] = tested on: SCC-9; assay: Anticancer activity against human SCC-9 cells assessed as cell doubling measured for 72 hrs by DAPI staining based analysis
[32] = tested on: SK-UT-1; assay: Anticancer activity against human SK-UT-1 cells assessed as cell doubling measured for 72 hrs by DAPI staining based analysis
[33] = tested on: ST486; assay: Anticancer activity against human ST486 cells assessed as cell doubling measured for 72 hrs by DAPI staining based analysis
[34] = tested on: UACC-62; assay: Anticancer activity against human UACC-62 cells assessed as cell doubling measured for 72 hrs by DAPI staining based analysis
[35] = tested on: WiDr; assay: Anticancer activity against human WiDr cells assessed as cell doubling measured for 72 hrs by DAPI staining based analysis
[36] = tested on: HCT-116; assay: Antitumor activity against human HCT-116 cells in xenograft model assessed as difference between median time to endpoint time of treated versus control group at 62.5 mg/kg
[37] = tested on: A549; assay: Antitumor activity against human A549 cells in xenograft model assessed as difference between median time to endpoint time of treated versus control group at 125 mg/kg
[38] = tested on: MCF7; assay: Antitumor activity against human MCF7 cells in xenograft model assessed as difference between median time to endpoint time of treated versus control group at 125 mg/kg
[39] = tested on: MDA-MB-231; assay: Antitumor activity against human MDA-MB-231 cells in xenograft model assessed as difference between median time to endpoint time of treated versus control group at 125 mg/kg

GI50 [1]: 61 nM
GI50 [3]: 24 nM
GI50 [9]: 25 nM
GI50 [10]: 18 nM
GI50 [14]: 30 nM
GI50 [15]: 30 nM
GI50 [18]: 5020 nM
SMILES: CC(C)Oc1ccc(C(=O)N[C@H](CNC(=O)CN(C)C)Cc2ccc(-c3cn4cccc([C@H](C)O)c4n3)cc2)cc1Cl [GSK-923295A]
GI50 [2]: 40 nM
GI50 [4]: 51 nM
GI50 [5]: 147 nM
GI50 [6]: 23 nM
GI50 [7]: 50 nM
GI50 [8]: 31 nM
GI50 [11]: 29 nM
GI50 [12]: 88 nM
GI50 [13]: 41 nM
GI50 [16]: 29 nM
GI50 [17]: 29 nM
GI50 [19]: 21 nM
GI50 [20]: 45 nM
Activity [21]: 1.84
Activity [22]: 1.74
Activity [23]: 2.61
Activity [24]: 4.28
Activity [25]: 1.89
Activity [26]: 3.38
Activity [27]: 2.44
Activity [28]: 3.87
Activity [29]: 2.32
Activity [30]: 3.26
Activity [31]: 1.95
Activity [32]: 2.88
Activity [33]: 2.46
Activity [34]: 2.12
Activity [35]: 3.05
Time [36]: -2.8 days
Time [37]: 25.3 days
Time [38]: 15.8 days
Time [39]: 47.1 days
